INS promoter act: TRM-6 insulin promoter activation. TRM-6 cells, insulin promoter eGFP reporter, imaging; plate-scaled: unstimulated 0, stimulated control 100. activation, % at 2 µM. 130,000 tested, 0.81% active. AID 1296;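 active = activation at 2 µM above a set limit, confirmed on inspection of the cell images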;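 note: share of cells whose green reporter signal exceeds an intensity cutoff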
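Test system: human fetal islet-derived TRM-6 cells with tamoxifen-inducible insulin promoter–eGFP reporter. Compound dosing: 2 µM final, single concentration. Incubation: tamoxifen pre-incubation 15 h overnight, then compound exposure 48 h at 37 °C. Signal: fixed-cell fluorescence microscopy, eGFP plus Hoechst.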
* marks the source's active call; other numbers are inactive results. Many of the other results were omitted from the sample, so hits are more common in it than they were.

SMILES	INS promoter act
Cc1cc(C(C)(C)C)oc1C(=O)NCCCNC(=O)c1oc(C(C)(C)C)cc1C	-10
CCc1c(C)c(C#N)c2nc3ccccc3n2c1N1CCN(c2cc(C)ccn2)CC1	-3
COc1cccc(/C=N/NC(=O)CO/N=C(\C)c2cccs2)c1OC	86*
COc1cccc(-n2c(SCC(N)=O)nc3c([nH]c4ccccc43)c2=O)c1	252*
COCCCN(C(=S)Nc1cccc(Cl)c1)C(C)c1ccncc1 (stereo not given)	5
COc1cc2c(cc1NC(=O)COc1ccccc1OC)oc1ccccc12	3
COc1cc2c(cc1NC(=O)COc1ccc3ccccc3c1)oc1ccccc12	-7
COc1cccc(S(=O)(=O)Nc2cccc(C(=O)N3CCOCC3)c2)c1	466*
Cc1ccc(NC(=O)COC(=O)C2CSC3(C)CCC(=O)N23)cc1S(=O)(=O)N1CCOCC1 (stereo not given)	7
Cc1ccc(-c2n[nH]c(=S)n2/N=C/c2ccncc2)cc1	7
O=C(CSc1ncn(-c2ccccc2)n1)Nc1nccs1	-8
NC(=O)C1CC(=O)N(c2ccc(OCc3c(Cl)cccc3Cl)cc2)C1 (stereo not given)	0
CCOC(=O)c1ccc(NC(=S)Nc2ccccn2)cc1	4
COc1cc(/C=N\Nc2nc3ccccc3o2)cc(OC)c1OC	469*
CCOc1ccccc1-n1c(SCC(N)=O)nc2ccccc2c1=O	3
N#CC1(c2ccccc2)CCC(=NO)CC1 (stereo not given)	3
CCC(=O)NCCc1nc2cc(NC(=O)c3ccc(OC)cc3)ccc2n1C	108
O=c1[nH]c(CS(=O)(=O)c2ccccc2)nc2ccccc12	6
CCn1cc(C(=O)NCCc2ccccc2)c(=O)c2cc(S(=O)(=O)N3CCCC3)ccc21	0
CCCn1c(SCC(=O)Nc2ccc(Cl)cc2)n[nH]c1=O	-8
COc1ccc(C(=O)Nc2nc(C)cs2)cc1S(=O)(=O)N1CCCC1	221*
Cc1ccc(Sc2ncccc2COC(=O)Nc2c(C)cccc2C)cc1	110
O=C(CCCN1C(=O)c2ccccc2C1=O)Nc1nnc(C2CC2)s1	-8
C=CCn1c(SCC(=O)NC(=O)c2cccc([N+](=O)[O-])c2)nnc1-c1ccccc1	8
CCC(C)(C)NC(=O)C(c1ccccc1)N(Cc1cccs1)C(=O)Cn1nnc2ccccc21 (stereo not given)	-5
SMILES	INS promoter act
O=C1CCCCCC1C1(O)C(=O)Nc2ccccc21 (stereo not given)	-9
O=[N+]([O-])c1ccc(N/N=C/c2c[nH]c3ccccc23)cc1	223*
CCN(CC)c1ccc(/C=N/NC(=O)c2ccco2)cc1	0
COc1cc2cc(C(c3nnnn3C(C)(C)C)N3CCC(C)CC3)c(=O)[nH]c2cc1OC (stereo not given)	7
O=c1c2ccccc2nnn1CSc1nc2ccccc2c(=O)n1CCCO	9
CCOC(=O)C1CCN(C(=O)COc2ccc(Cl)cc2)CC1	0
O=C(CSc1nc2ccccc2s1)NNC(=S)Nc1ccccc1	-3
CC1(C)SC2[C@H](NC(=O)C(NC(=O)N3CCNC3=O)c3ccccc3)C(=O)N2C1C(=O)O (stereo not given in full)	10
COc1cc(/C=N/NC(=O)c2ccoc2C)cc(OC)c1OC	3
CC(C)CC(=O)n1sc(NC(=O)c2ccccc2)nc1=O	7
O=C(O)c1ccc(NC(=O)C2(c3ccccc3)CCOCC2)cc1	494*
O=C(Nc1ccc2c(c1)CCC2)C1CCN(c2ncccn2)CC1	-9
O=c1c(C(c2ccccc2)c2c(O)sc3ccccc3c2=O)c(O)sc2ccccc12	-80
O=C(Nc1ccc(C(=O)O)cc1)Nc1ccc(F)cc1F	-9
CCCCN1C(=O)C(=O)N(c2ccccc2)C1=S	-9
O=Cc1cn(CC(=O)N2CCOCC2)c2ccccc12	411*
Cc1n[nH]c(=S)n1/N=C/c1ccc(OCc2ccc(Cl)cc2)cc1	0
CCOC(=O)c1ccc(NC(=O)C(=O)NCc2ccc(/C=C(/C#N)C(=O)NCCOC)o2)cc1	-7
O=S(=O)(NC1CCCCC1Nc1ccccc1)c1ccccc1 (stereo not given)	-3
Fc1ccc(COc2ccc(Cl)cc2/C=N/Nc2nc(N3CCCC3)nc(N3CCCC3)n2)cc1	658*
COc1cc2c(cc1OC)C1=C(C#N)CC/C(=N\S(=O)(=O)c3cccc(Cl)c3)N1CC2	87*
CSc1nnc(C)c(=O)n1COC(=O)COc1ccc(Cl)cc1Cl	8
Cc1ccc(N2C(=O)N(CC(=O)N3CCCc4ccccc43)C(=O)C2C)cc1 (stereo not given)	-6
C/C(=N\NC(=O)c1cccc(Cl)c1)c1cccc(NC(=O)C(C)C)c1	3
Cc1ccc2sc(-c3ccc(NC(=O)/C=C\C(=O)O)cc3)nc2c1	-3
SMILES	INS promoter act
O=C(CNCCC1=CCCCC1)Nc1ccccc1N1CCCCC1	0
CCOC(=O)C1CCCN(C(=O)CCc2ccccc2)C1 (stereo not given)	-78
Cc1ccnc(SCC(=O)O)n1	-3
CCN1CCCc2cc(CN(CCN3CCOCC3)C(=S)Nc3ccc(OC)c(OC)c3)ccc21	425*
COc1ccc2oc3ccc(OC)cc3c(=O)c2c1	145*
COc1ccc(-c2noc(CCN3C(=O)c4ccccc4C3=O)n2)cc1OC	-9
Cc1ccccc1NS(=O)(=O)c1ccc2[nH]c(=O)[nH]c2c1	-6
Cc1ccc(C(=O)Nc2nc(=O)n(C(=O)c3ccccc3Cl)s2)cc1	84*
CC/C(=N\O)c1ccc(O)c(OC)c1	-9
CCc1ccc(NC(=O)c2noc3c2CCC3)cc1	8
O=C(Nc1ccc(F)cc1F)c1cc(=O)n(-c2ccccc2)c(=O)[nH]1	0
CCCn1c(C)cc(C(=O)COc2ccc(-c3nnco3)cc2)c1C	0
CCCC1=C(C(=O)OCC)C(c2c(C)nn(-c3ccccc3)c2Cl)C(C#N)=C(N)O1 (stereo not given)	3
Cc1ccc(-c2nnc3c(C(F)(F)F)nc4ccccc4n23)cc1	4
Cc1c(N=C/C=C2/N(C)c3ccccc3C2(C)C)c(=O)n(-c2ccccc2)n1C	30
N/C(=N\OC(=O)Oc1ccccc1)c1ccc(Br)cc1	493*
O=c1c2ccccc2c(/C=N/NS(=O)(=O)c2ccccc2)c(O)n1-c1ccccn1	-7
O=C(CCCCl)NC(=S)Nc1cc(C(F)(F)F)ccc1N1CCOCC1	-2
CCOC(=O)c1c(-c2ccc(C)cc2)csc1NC(=O)C1CCCO1 (stereo not given)	-2
O=C(Nc1ncc(Cc2ccc(SC(F)F)cc2)s1)c1ccc(OC(F)F)cc1	157
O=C(O)CCCC(=O)N1CCc2cc(S(=O)(=O)NCc3ccc(F)cc3)ccc21	0
CCn1c(SCC(=O)O)nnc1C1CCCCC1	0
Cc1ccc(-c2nnc(C)c(N3CCOCC3)n2)cc1	-6
COc1ccc2oc(C(=O)OCc3c(C)noc3C)c(C)c2c1	-6
COc1ccc(-c2nc(C)sc2C)cc1	419*
SMILES	INS promoter act
Cc1nn(-c2ccccc2)cc1C(=S)Nc1ccccc1	-7
CCCCN(C(=O)NC(=O)Nc1c(C)cc(C)cc1C)S(C)(=O)=O	164*
CCOC(=O)c1c(NC(=O)CSC(=S)N2CCOCC2)sc(C)c1C	-4
Cc1nn(C)c(C)c1S(=O)(=O)N(CC(=O)NCCN1CCOCC1)c1ccc(C(C)C)cc1	-12
COc1cc(C2NC(=S)NC(C)=C2C(=O)Nc2ccc(C)cc2)ccc1O (stereo not given)	7
O=C(NCc1cccnc1)C1c2ccccc2C(=O)N1Cc1ccco1 (stereo not given)	-4
